In the library only some 5.9% were active in any assay of this set; here they are far more common.
IDH1 mut inh: inhibitors of IDH1 R132H reductase, primary screen, biochemical, plate reader, single point. actives 0.18% (n = 70,000). diaphorase/resazurin fluorescence, 60 min. inhibition, % at 10 µM. Isocitrate dehydrogenase [NADP] cytoplasmic (Homo sapiens), O75874; in the data active means inhibition above about 34%;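 further: 0% = DMSO and 100% = no enzyme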
T cruzi growth-1: T. cruzi intracellular proliferation inhibitors, primary screen, cell-based, beta-gal Tulahuen parasites, NIH3T3 host, luminescence; actives 5.9% (n = 77,000); inhibition, % at 8.34 µM; T. cruzi beta-gal in NIH3T3, GalScreen luminescence, 90 h;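 active means mean inhibition above about 93%, with at least 55% of replicates each passing it, limit read from the data, passing the limit was not always enough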
Pf Dd2 growth: P. falciparum Dd2 growth inhibitors, primary screen, SYBR Green fluorescence, single dose replicates; 72 h; hits give low values; activity change, % at 10 µM; actives 2.3% (n = 94,000); in the data active means activity change below about -80%
KDM4C inh: inhibitors of GASC-1 (KDM4C) histone demethylase, primary screen, biochemical, single concentration HTS | Lysine-specific demethylase 4C (Homo sapiens), Q9H3R0 | actives 0.15% (n = 96,000) | inhibition, % at 12.5 µM | GST-KDM4C 2-372, H3K9me3 peptide, LANCE TR-FRET;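 active means mean replicate inhibition above about 25%, with at least 55% of replicates also reaching it, limit read from the data, passing the limit was not always enough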
Target sequence (Q9H3R0 2-372 limits assumed): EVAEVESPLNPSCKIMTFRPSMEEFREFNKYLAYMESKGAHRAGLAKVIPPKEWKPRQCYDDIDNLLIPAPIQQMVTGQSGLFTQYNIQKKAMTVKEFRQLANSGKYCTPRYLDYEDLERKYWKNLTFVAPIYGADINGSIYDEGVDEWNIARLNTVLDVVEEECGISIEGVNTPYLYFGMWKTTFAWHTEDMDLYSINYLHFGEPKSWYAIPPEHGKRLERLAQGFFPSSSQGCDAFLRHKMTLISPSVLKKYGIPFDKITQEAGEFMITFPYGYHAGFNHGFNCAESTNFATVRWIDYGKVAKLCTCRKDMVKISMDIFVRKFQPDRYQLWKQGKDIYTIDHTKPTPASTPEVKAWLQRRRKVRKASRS
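System – N-terminal GST-fused human GASC-1 (KDM4C) fragment, residues 2-372 · Input – enzyme final amount 10 nM · Technique – LANCE TR-FRET, Eu antibody, ULight-streptavidin, EDTA, ex 340 nm, em 618/671 nm · Medium – HEPES buffer, pH 7.5, plus ascorbate · Incubation – enzyme reaction 30 min, then detection 60 min, both room temperature · Reagent – H3K9me3 peptide with Fe(II)/2OG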
T cruzi growth-2: T. cruzi intracellular proliferation inhibitors, confirmation, cell-based, NIH3T3 host, beta-gal parasite, luminescence, cherry-pick; shares compounds with T cruzi growth-1; T. cruzi beta-gal in NIH3T3, GalScreen luminescence, 90 h; inhibition, % at 8.35 µM; actives 72% (n = 5,600);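 active means mean replicate inhibition above about 95% and at least 55% of replicates individually reaching it, limit read from the data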
T cruzi growth-3: inhibitors of intracellular T. cruzi replication, confirmation, NIH3T3 host cells, beta-gal parasites, cherry-pick, set 2. shares compounds with T cruzi growth-1. T. cruzi beta-gal in NIH3T3, GalScreen luminescence, 90 h. inhibition, % at 2.09 µM. actives 21% (n = 5,600). AID 651740, 2012;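 active means mean inhibition above about 95%, with at least 55% of replicates also reaching it, limit read from the data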;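 further: plate controls were neutral control median for no effect and positive control median for full effect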
NIH3T3 tox: cytotoxicity in mouse NIH/3T3 fibroblasts, confirmation, cytotoxicity control for T. cruzi proliferation inhibitor project, cell-based, cherry-pick, single point | NIH/3T3 viability, CellTiter-Glo ATP luminescence, 90 h | actives 14% (n = 5,600) | shares compounds with T cruzi growth-1 | cytotoxicity (signal decrease), % at 8.35 µM;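 active means mean signal decrease across replicates above about 35% based on untreated-well scatter, with enough replicates individually passing, limit read from the data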;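 further: 0% = median of neutral control wells and 100% = median of positive control wells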
3T3 cytotox 2: NIH/3T3 fibroblast cytotoxicity, confirmation, cytotoxicity control, cell-based, cherry-pick, single point, set 2. shares compounds with T cruzi growth-1. NIH/3T3 viability, CellTiter-Glo ATP luminescence, 90 h. inhibition, % at 24.9 µM. actives 56% (n = 5,600);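 active means mean loss of cell viability signal at or above a set limit, and enough replicates individually reaching it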;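 further: 0% = median of neutral control wells and 100% = median of positive control wells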
* = called active by the depositor; ? = inconclusive; · = not tested or not shown.

SMILES | IDH1 mut inh | T cruzi growth-1 | Pf Dd2 growth | KDM4C inh | T cruzi growth-2 | T cruzi growth-3 | NIH3T3 tox | 3T3 cytotox 2
CC(C)CC#Cc1cnc2c(c1)C(=O)N([C@@H](C)CO)C[C@H](C)[C@@H](CN(C)S(=O)(=O)c1ccccc1)O2 | -4 | ? | -45 | -3 | 102* | 72 | 13 | ?
C[C@H](CO)N1C[C@H](C)[C@@H](CN(C)S(C)(=O)=O)Oc2ncc(C#Cc3ccccc3F)cc2C1=O | -2 | -8 | 7 | -4 | · | · | · | ·
OC[C@H]1Nc2ccc(-c3cccc(F)c3)cc2[C@@H]2[C@H]1CCN2Cc1ccc(F)cc1 | · | 111* | -90* | -1 | ? | 112* | 51* | 105*
O=S(=O)(c1cccs1)N1CCCCN2[C@H](C1)[C@@H](c1ccc(Br)cc1)[C@@H]2CO | · | 103* | 14 | 0 | 104* | 15 | ? | 11
C[C@@H]1CN([C@H](C)CO)C(=O)Cc2cc(NS(=O)(=O)c3ccc(Cl)cc3)ccc2O[C@@H]1CN(C)S(=O)(=O)c1ccccc1 | 1 | 74 | -2 | 0 | · | · | · | ·
O=C(Nc1ccc(F)cc1)N1CCCCN2[C@@H](CO)[C@@H](c3ccc(-c4ccccc4F)cc3)[C@@H]2C1 | · | 103* | -32 | · | 94 | 106* | 106* | 104*
O=C(CN1CCOCC1)N1CC(=O)N2[C@H](CO)[C@H](c3ccc(-c4cccc(F)c4)cc3)[C@@H]2C1 | · | · | 33 | 1 | · | · | · | ·
COc1ccc(NC(=O)Nc2ccc3c(c2)C(=O)N([C@@H](C)CO)C[C@H](C)[C@H](CN(C)Cc2ccccc2)OCCCC[C@@H](C)O3)cc1 | · | 89 | -56 | -1 | · | · | · | ·
C[C@H](CO)N1C[C@H](C)[C@H](CN(C)S(=O)(=O)c2ccccc2F)Oc2ncc(C#Cc3ccccc3F)cc2C1=O | 0 | ? | -34 | -3 | 106* | 69 | 26 | 58*
CC(C)C#Cc1ccc2c(c1)O[C@H](CN(C)C(=O)c1cccnc1)[C@@H](C)CN([C@H](C)CO)S2(=O)=O | 0 | 92 | -12 | 3 | · | · | · | ·
COc1ccc(S(=O)(=O)N(C)C[C@H]2Oc3ccc(NC(=O)Nc4ccc(C(F)(F)F)cc4)cc3CC(=O)N([C@H](C)CO)C[C@H]2C)cc1 | -3 | · | · | · | · | · | · | ·
COc1ccc(NC(=O)Nc2ccc3c(c2)C(=O)N([C@H](C)CO)C[C@@H](C)[C@H](CN(C)Cc2ccc(Cl)c(Cl)c2)OCCCC[C@H](C)O3)cc1 | · | 121* | -62 | -2 | 93 | 107* | 9 | 17
C[C@@H]1CCCCO[C@@H](CN(C)CC2CCCCC2)[C@@H](C)CN([C@@H](C)CO)C(=O)c2cc(NS(C)(=O)=O)ccc2O1 | 3 | 104* | -20 | 0 | 59 | -3 | 0 | -19
C[C@H](CO)N1C[C@H](C)[C@H](CN(C)Cc2ccc(C(=O)Nc3ccccc3N)cc2)Oc2c(NC(=O)NC3CCCCC3)cccc2C1=O | · | · | · | -1 | · | · | · | ·
CC(C)CC#Cc1ccc2c(c1)O[C@@H](CN(C)C(=O)c1ccncc1)[C@@H](C)CN([C@H](C)CO)S2(=O)=O | 2 | 104* | -12 | 10 | 107* | 73 | 32 | 71*
CCC(=O)N1CC[C@@H]2[C@H]1c1cc(-c3ccc(C(=O)N(C)C)cc3)ccc1N[C@@H]2CO | · | 105* | -4 | 1 | ? | 53 | 0 | 14
CCC(=O)N1CCCCN2[C@H](CO)[C@H](c3ccc(C#Cc4ccccc4)cc3)[C@H]2C1 | · | 108* | -27 | -1 | 86 | 44 | 40* | 106*
C[C@H](CO)N1C[C@H](C)[C@@H](CN(C)C(=O)c2ccccc2)Oc2cc(C3=CCCC3)ccc2S1(=O)=O | 0 | 83 | -42 | 2 | · | · | · | ·
CN1C(=O)c2cc(NC(=O)c3ccccc3Cl)ccc2OC[C@H]2O[C@@H](CC(=O)NCC(F)(F)F)CC[C@H]21 | · | -1 | · | -4 | · | · | · | ·
CC(C)CC#Cc1ccc2c(c1)O[C@@H](CN(C)C(=O)NC(C)C)[C@H](C)CN([C@H](C)CO)S2(=O)=O | 6 | 51 | -15 | -4 | · | · | · | ·
C[C@@H]1CN([C@@H](C)CO)C(=O)c2cccc(NC(=O)c3cnccn3)c2O[C@@H]1CN(C)Cc1ccc(Cl)c(Cl)c1 | · | 10 | -58 | 1 | · | · | · | ·
O=C(C[C@H]1CC[C@@H]2[C@H](COC[C@@H](O)CN2C(=O)Nc2ccc(F)cc2)O1)NCCc1ccncc1 | · | 72 | 4 | -2 | · | · | · | ·
CCCN(C)C[C@@H]1Oc2cc(C#Cc3ccc(OC)cc3)ccc2S(=O)(=O)N([C@@H](C)CO)C[C@@H]1C | 0 | ? | -85* | -4 | 110* | 86 | 43* | 104*
C/C=C/c1ccc2c(c1)O[C@H](CN(C)S(=O)(=O)c1ccccc1OC)[C@H](C)CN([C@@H](C)CO)S2(=O)=O | 2 | 24 | · | -2 | · | · | · | ·
COc1ccccc1C#Cc1ccc([C@@H]2[C@H](CO)N3CCCCN(S(C)(=O)=O)C[C@@H]23)cc1 | · | 91 | -48 | 2 | · | · | · | ·
CC(C)C#Cc1ccc2c(c1)O[C@@H](CN(C)C(=O)c1cccc(F)c1)[C@H](C)CN([C@H](C)CO)S2(=O)=O | 0 | 103* | -70 | -3 | 103* | 38 | 56* | 63*
Cc1ccc(-c2ccc([C@@H]3[C@@H](CO)N4C(=O)CN(C(=O)CN5CCOCC5)C[C@H]34)cc2)cc1 | · | · | -27 | 3 | · | · | · | ·
C[C@H](CO)N1C[C@H](C)[C@H](CN(C)C(=O)Nc2ccccc2)Oc2ccc(NC(=O)C3CCCCC3)cc2CC1=O | · | 11 | -5 | -2 | · | · | · | ·

From PubChem
